Data set [1] in a line: Dissociation constant, pKa of the compound. In kind it is physicochemical.
Data set [2] concerns the target P2Y purinoceptor 1 (Rattus norvegicus) (UniProt P49651). Nature of the data set: Agonist activity at rat pancreas P2Y1 receptor assessed as enhancement of insulin secretion relative to basal level. In kind it is functional.
In data set [3] the target is T1, Ectonucleoside triphosphate diphosphohydrolase 1 (Bos taurus) (UniProt O18956).
T1 sequence (whole entry): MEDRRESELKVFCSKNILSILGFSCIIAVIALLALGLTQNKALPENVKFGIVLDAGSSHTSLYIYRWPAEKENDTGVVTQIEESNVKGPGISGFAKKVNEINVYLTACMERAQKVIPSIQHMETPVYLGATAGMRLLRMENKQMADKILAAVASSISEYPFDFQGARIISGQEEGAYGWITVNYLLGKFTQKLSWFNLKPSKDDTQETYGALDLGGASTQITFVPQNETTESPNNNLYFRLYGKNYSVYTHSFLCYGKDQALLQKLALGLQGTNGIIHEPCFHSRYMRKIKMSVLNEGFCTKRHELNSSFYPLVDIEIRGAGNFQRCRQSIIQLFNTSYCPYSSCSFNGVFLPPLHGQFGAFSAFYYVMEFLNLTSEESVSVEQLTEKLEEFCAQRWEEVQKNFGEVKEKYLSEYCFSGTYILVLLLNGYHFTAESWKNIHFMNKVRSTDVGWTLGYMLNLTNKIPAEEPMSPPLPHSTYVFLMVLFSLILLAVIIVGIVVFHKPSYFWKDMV
Nature of the data set: Activity of bovine spleen NTPDase 1 assessed as drug hydrolysis at 100 uM after 7 mins by malachite green colorimetric assay relative to ATP. In kind it is tissue-based. Details: scale not given: the % may be the effect or the level left.

Data set [4] has as its target P2Y purinoceptor 4 (Homo sapiens, UniProt P51582). Nature of the data set: Agonist activity at human P2Y4 receptor expressed in human 1321N1 cells assessed as increase in intracellular calcium concentration by dual-excitation spectrofluorimetric analysis. The class given is functional, cell-based. In short, it runs like this: (§1)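 1321N1 astrocytoma cells stably expressing the receptor (turkey P2Y1, human P2Y2, human P2Y4, rat P2Y6) were grown with G-418 selection. Fura-2-loaded cell suspensions were exposed at 37 °C in 10 mM HEPES-buffered saline pH 7.4 with 1 mM CaCl2 and 1 mM MgCl2. Peak [Ca2+]i rise was measured over a range of concentrations to derive EC50.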

Data set [5] addresses P2Y purinoceptor 2 (Homo sapiens, UniProt P41231). Nature of the data set: Agonist activity at human P2Y2 receptor expressed in human 1321N1 cells assessed as increase in intracellular calcium concentration by dual-excitation spectrofluorimetric analysis. In kind it is functional, cell-based. In short, it runs like this:
as §1
Background: Calcium assays in cells follow changes in intracellular calcium, usually with a dye or a luminescent sensor.

The target of data set [6] is T2, P2Y purinoceptor 1 (Meleagris gallopavo, UniProt P49652). Nature of the data set: Antagonist activity at turkey P2Y1 receptor expressed in human 1321N1 cells assessed as inhibition of 2-MeS-ADP-induced increase in intracellular calcium concentration by dual-excitation spectrofluorimetric analysis. In kind it is functional, cell-based. In short, it runs like this: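 Fura-2-loaded suspensions of stably transfected 1321N1 cells were assayed at 37 °C in HEPES-buffered saline pH 7.4 with 1 mM Ca2+ and Mg2+. […] [Ca2+]i was read by dual-excitation spectrofluorometry.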

The target of data set [7] is T2, P2Y purinoceptor 1. Nature of the data set: Agonist activity at turkey P2Y1 receptor expressed in human 1321N1 cells assessed as increase in intracellular calcium concentration by dual-excitation spectrofluorimetric analysis. In kind it is functional, cell-based.
The nature of data set [8]: Chemical stability assessed as hydrolysis half life at 1.6 mg at pH 1.4 measured at 7 to 17 hrs interval for 5 days by HPLC-MS analysis. In kind it is physicochemical. In short, it runs like this: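 1.6 mg in 0.2 M HCl/KCl buffer with pH brought to 1.4, held at 37 °C. Sampled at 7–17 h intervals for 5 days by HPLC-ESI-MS on C18 with TEAA/MeOH gradient. Peak area versus time was fit to pseudo-first-order decay for t1/2.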

A short description of data set [9]: Stability at 77 ug/ml after 30 mins by HPLC in presence of calf intestine alkaline phosphatase. In kind it is ADME. Particulars: cattle, isolated protein, 0.5 h.
For data set [10], the system named is Serum. Nature of the data set: Metabolic stability in human serum assessed as hydrolysis half life at 0.25 mM measured for 18 hrs by HPLC. The class given is ADME, cell-free. Particulars: 250 µM. In short, it runs like this:
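Serum from healthy-donor whole blood (12 h at 4 °C, spun 1500 × g for 15 min, stored at −80 °C) was diluted 1:3 in RPMI-1640 and incubated with the nucleotide at 37 °C. Samples were acid-quenched (0.6 M HCl), spun, neutralised with 4 M KOH and freeze-dried. They were run on C18 HPLC with a KH2PO4 pH 4.5/acetonitrile gradient. t1/2 came from the change in peak integration over time.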

The test system of data set [11] is Serum. Briefly: (§2) Metabolic stability in human serum assessed as hydrolysis half life at 40 mM measured for 6 days by HPLC. The class given is ADME, cell-free. Particulars: 144 h, 40000 µM.
Data set [12] in a line: Chemical stability at physiological pH at 37 deg C assessed as hydrolysis half life by 31P NMR analysis. The class given is physicochemical.
A short description of data set [13]: Chemical stability assessed as hydrolysis half life at pH 1.4 by 31P NMR analysis. Particulars: buffer. The class given is physicochemical.
For data set [14], the system named is alkaline phosphatase. Nature of the data set: Stability assessed as drug remaining after 12 mins by HPLC-MS analysis in presence of calf intestine alkaline phosphatase. The class given is ADME. Particulars: cattle, read-out: Stability.
Data set [15] in a line: Stability after 100 mins by HPLC-MS analysis in presence of calf intestine alkaline phosphatase. The class given is ADME. Particulars: cattle, isolated protein.
In data set [16] the target is P2Y purinoceptor 1 (Rattus norvegicus, UniProt P49651). Briefly: Agonist activity at rat pancreas P2Y1 receptor assessed as enhancement of insulin secretion. The class given is functional.
Data set [17] deals with P2Y purinoceptor 6 (Rattus norvegicus, UniProt Q63371). Briefly: Agonist activity at rat P2Y6 receptor expressed in human 1321N1 cells assessed as increase in intracellular calcium concentration by dual-excitation spectrofluorimetric analysis. The class given is functional, cell-based. The gist of the method:
as §1

Data set [18] is described as follows: as §2. In kind it is ADME, cell-free.

The term pKa denotes the pH at which an ionisable group is half protonated. Broadly, the EC50 is the concentration at which the effect is half-maximal. In general, half-life refers to the time needed for the level to fall by half in the phase considered.

T2 sequence (P49652 whole entry): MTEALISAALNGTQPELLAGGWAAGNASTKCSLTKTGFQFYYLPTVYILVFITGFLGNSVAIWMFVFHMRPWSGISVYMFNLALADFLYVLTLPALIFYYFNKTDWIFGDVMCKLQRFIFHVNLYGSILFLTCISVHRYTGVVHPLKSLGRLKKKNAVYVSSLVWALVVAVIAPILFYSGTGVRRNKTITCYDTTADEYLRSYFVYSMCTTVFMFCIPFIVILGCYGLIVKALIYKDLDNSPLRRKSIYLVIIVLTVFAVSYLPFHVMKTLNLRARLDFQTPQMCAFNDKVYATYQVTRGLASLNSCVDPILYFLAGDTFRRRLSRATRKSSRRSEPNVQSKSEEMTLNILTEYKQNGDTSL
Sequence of P2Y purinoceptor 6 (Q63371 whole entry): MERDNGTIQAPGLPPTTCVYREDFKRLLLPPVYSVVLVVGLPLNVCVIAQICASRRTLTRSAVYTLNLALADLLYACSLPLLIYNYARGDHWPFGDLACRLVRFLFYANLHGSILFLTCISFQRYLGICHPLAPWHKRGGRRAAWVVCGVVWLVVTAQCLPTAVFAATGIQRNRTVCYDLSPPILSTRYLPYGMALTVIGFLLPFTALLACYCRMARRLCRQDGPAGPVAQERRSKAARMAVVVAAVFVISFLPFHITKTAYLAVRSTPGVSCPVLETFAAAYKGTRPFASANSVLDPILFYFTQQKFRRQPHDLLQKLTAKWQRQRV
Sequence of P2Y purinoceptor 4 (P51582 whole entry): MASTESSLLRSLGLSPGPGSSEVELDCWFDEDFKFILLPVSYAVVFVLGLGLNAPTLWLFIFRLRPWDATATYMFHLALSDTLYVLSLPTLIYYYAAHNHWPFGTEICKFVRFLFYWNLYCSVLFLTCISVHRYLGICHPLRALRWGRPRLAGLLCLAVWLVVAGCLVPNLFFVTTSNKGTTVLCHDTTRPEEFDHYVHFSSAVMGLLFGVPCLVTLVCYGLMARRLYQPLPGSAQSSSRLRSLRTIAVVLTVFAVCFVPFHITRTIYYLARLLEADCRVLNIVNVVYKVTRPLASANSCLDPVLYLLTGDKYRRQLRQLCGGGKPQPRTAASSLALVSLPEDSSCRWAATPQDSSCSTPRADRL
Sequence of P2Y purinoceptor 1 (Rattus norvegicus, UniProt P49651) (P49651 whole entry): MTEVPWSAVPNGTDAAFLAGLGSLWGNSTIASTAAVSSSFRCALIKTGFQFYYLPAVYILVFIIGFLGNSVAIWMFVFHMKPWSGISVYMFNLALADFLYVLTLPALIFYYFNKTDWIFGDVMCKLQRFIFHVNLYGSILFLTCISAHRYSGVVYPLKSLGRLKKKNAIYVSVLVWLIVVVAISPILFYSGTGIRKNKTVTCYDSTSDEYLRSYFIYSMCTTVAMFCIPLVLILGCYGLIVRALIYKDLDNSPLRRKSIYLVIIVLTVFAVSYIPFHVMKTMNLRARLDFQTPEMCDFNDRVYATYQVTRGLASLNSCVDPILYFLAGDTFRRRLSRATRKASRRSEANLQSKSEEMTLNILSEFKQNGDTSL
Sequence of P2Y purinoceptor 1 (Rattus norvegicus) (P49651 whole entry): as above
Sequence of P2Y purinoceptor 2 (P41231 whole entry): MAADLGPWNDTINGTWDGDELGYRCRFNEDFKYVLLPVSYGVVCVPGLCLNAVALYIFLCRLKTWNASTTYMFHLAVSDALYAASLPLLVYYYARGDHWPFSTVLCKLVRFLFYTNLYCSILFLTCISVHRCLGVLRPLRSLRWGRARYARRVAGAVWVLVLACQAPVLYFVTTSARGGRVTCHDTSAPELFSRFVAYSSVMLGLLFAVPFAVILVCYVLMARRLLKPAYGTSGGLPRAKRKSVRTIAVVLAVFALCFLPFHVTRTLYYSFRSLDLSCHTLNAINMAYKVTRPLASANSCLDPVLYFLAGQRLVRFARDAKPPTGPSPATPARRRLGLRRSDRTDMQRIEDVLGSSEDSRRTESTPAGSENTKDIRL

In turn, `CSc1nc(N)c2ncn([C@@H]3O[C@H](COP(=O)(O)OP(=O)(O)O)[C@@H](O)[C@H]3O)c2n1` came in with a pKa in data set [1] of 6.5.

For the molecule `BP(=O)(OC[C@H]1O[C@@H](n2cnc3c(N)nc(SC)nc32)[C@H](O)[C@@H]1O)OP(=O)(O)OP(=O)(O)O` (single isomer, unassigned; diastereomer A) [listing 1 of 2 here], the fold change (FC) in [2] stood at 9. The Activity in data set [3] came to 14%.

Regarding `O=c1ccn([C@@H]2O[C@H](COP(=O)(O)OP(=O)(O)OP(=O)(O)O)[C@@H](O)[C@H]2O)c(=O)[nH]1` [URIDINE TRIPHOSPHATE], the figures for the EC50 in [4] and in data set [5] were 480 nM and 640 nM, respectively.

For the molecule `BP(=O)(OC[C@H]1O[C@@H](n2cnc3c(N)ncnc32)[C@H](O)[C@@H]1O)OP(=O)(O)CP(=O)(O)O` (some centres undefined), the EC50 result in data set [6] is “Not Active”.

In the case of `Nc1ncnc2c1ncn2[C@@H]1O[C@H](COP(=O)(O)OP(=O)(O)O)[C@@H](O)[C@H]1O` [ADENOSINE DIPHOSPHATE], in data set [7], the concentration for a half-maximal effect (EC50) was found to be 100 nM.

Take `BP(=O)(OC[C@H]1O[C@@H](n2cnc3c(N)nc(SC)nc32)[C@H](O)[C@@H]1O)OP(=O)(O)OP(=O)(O)O` (single isomer, unassigned; diastereomer B): the Activity in data set [3] is 59%.

As to `BP(=O)(OC[C@H]1O[C@@H](n2cnc3c(N)ncnc32)[C@H](O)[C@@H]1O)OP(=O)(O)CP(=O)(O)O` (single isomer, unassigned; diastereomer B), in data set [8], the half-life is 19 h. In data set [9], the Stability result is listed as “Stable”.

`Nc1ncnc2c1ncn2[C@@H]1O[C@H](COP(=O)(O)OP(=O)(O)OP(=O)(O)O)[C@@H](O)[C@H]1O` [ADENOSINE TRIPHOSPHATE]: the t1/2 was 3.6 h in data set [10] and 7.7 h in [11].

`BP(=O)(OC[C@H]1O[C@@H](n2cnc3c(N)nc(SC)nc32)[C@H](O)[C@@H]1O)OP(=O)(O)OP(=O)(O)O` (single isomer, unassigned; diastereomer A) [listing 2 of 2 here]: the half-life in data set [12] is 1400 h; in data set [13], 5.9 h. Also, in [14], the remaining at 0.2 h came out at 40%. The Stability entry in data set [15] is recorded as “Unstable”. In addition, in data set [16], the concentration giving a half-maximal response (EC50) turned out to be 28 nM.

In the case of `BP(=O)(OC[C@H]1O[C@@H](n2cnc3c(N)nc(SC)nc32)[C@H](O)[C@@H]1O)OP(=O)(O)CP(=O)(O)O` (single isomer, unassigned; diastereomer A), the 50% effective concentration (EC50) entry in data set [17] (1321-n1) is “Not Active”. Also, the Stability entry in data set [11] was “Stable”.

Turning to `O=c1ccn([C@@H]2O[C@H](COP(=O)(O)OP(=O)(O)O)[C@@H](O)[C@H]2O)c(=O)[nH]1` [URIDINE_DIPHOSPHATE], in data set [17] (read-out: EC50), the concentration giving a half-maximal response (EC50) is 200 nM.

As to `BP(=O)(OC[C@H]1O[C@@H](n2cnc3c(N)nc(SC)nc32)[C@H](O)[C@@H]1O)OP(=O)(O)CP(=O)(O)O` (single isomer, unassigned; diastereomer B), the EC50 in data set [7] came out at 17200 nM. Besides, the half-life at 40000 µM in [18] is 71.9 h. Also, the half-life in data set [8] is 14.5 h. In addition, in data set [9], the Stability entry was “Stable”.

The values are drawn from ChEMBL document CHEMBL1137702, “Identification of hydrolytically stable and selective P2Y(1) receptor agonists” (Eur J Med Chem, 2009).
